The subject of assay [1] is Plasmodium falciparum. In words: Antimalarial activity against Plasmodium falciparum K1 assessed as reduction in parasite growth measuring [3H]-hypoxanthine uptake by microculture radioisotope technique. It counts as functional, organism-based. The essentials:
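P. falciparum K1 (multidrug-resistant) cultured in vitro by Trager–Jensen method. Growth inhibition read as [3H]-hypoxanthine uptake in a microculture radioisotope assay (Desjardins method). Samples tested up to a maximum final concentration of 10 μg/mL. IC50 taken as the concentration giving 50% reduction in parasite growth. Dihydroartemisinin served as reference.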

The test system of assay [2] is Plasmodium falciparum. In words: Antimalarial activity against Plasmodium falciparum K1 assessed as reduction in parasite growth measuring [3H]-hypoxanthine uptake at 10 ug/ml by microculture radioisotope technique. The class given is functional, organism-based.
Another assay relates to NCI-H187. In words: Cytotoxicity against human NCI-H187 cells by colorimetric method. It counts as functional, cell-based. The essentials:
(§1)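 Human epidermoid carcinoma KB, breast cancer MCF7 and small cell lung cancer NCI-H187 lines assayed by the Skehan colorimetric method. Test samples at a maximum final concentration of 50 μg/mL. Doxorubicin served as reference. Values are reported as IC50.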

Assay [3] deals with Mycobacterium tuberculosis. In words: Antimycobacterial activity against Mycobacterium tuberculosis H37Ra at 50 ug/ml by MABA. The class given is functional, organism-based. The essentials:
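M. tuberculosis H37Ra was tested in vitro by microplate Alamar Blue assay (MABA). 50 μg/mL was the highest test concentration. Isoniazid was run as the reference standard.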

In another assay the test system is MCF7. In words: Cytotoxicity against human MCF7 cells by colorimetric method. The class given is functional, cell-based. The essentials:
as §1

The subject of the next assay is KB. In words: Cytotoxicity against human KB cells by colorimetric method. It counts as functional, cell-based. The essentials:
as §1

[4] abbreviates: Homo sapiens, MCF7, read-out: IC50.

Active and inactive are the calls of the source. No cut-off for these calls is given here.

As for `C[C@H]1[C@@H](O)O[C@@H]2O[C@@]3(C)CC[C@H]4[C@H](C)CC[C@@H]1[C@@]24OO3` [ARTENIMOL], the IC50 – broadly, the midpoint of a concentration-inhibition curve – with Plasmodium falciparum [1] was 0.00142 µM.

In the case of `COc1cc(CCCc2cc(O)c(OC)cc2OC)ccc1O`, the outcome (with Plasmodium falciparum [2]; in assay [3]) was inactive. Moreover, the half-maximal inhibitory concentration (IC50) in the assay on NCI-H187 turned out to be 34.6 µM; with MCF7 (setting [4]), 23.1 µM; in the assay on KB, 24.6 µM.

`COc1cc([C@@H]2CCc3cc(O)c(OC)cc3O2)ccc1O`: the outcome (in the assay on Plasmodium falciparum [2]; in assay [3]) was inactive. The results for the IC50 with NCI-H187, in the assay with MCF7 (setting [4]) and with KB were 76.5 µM, 90.1 µM and 69 µM, respectively.

`COc1cc2c(cc1O)CC[C@@H](c1ccc(O)c(O)c1)O2`: the IC50 with Plasmodium falciparum [1] is 13 µM; in the assay with NCI-H187 it was 72 µM; with MCF7 (setting [4]), 110 µM; with KB, 24.6 µM. Further, the outcome in assay [3] was inactive.

Turning to `COc1cc([C@@H]2CCc3cc(OC)c(OC)cc3O2)ccc1O` [(2S)-4'-HYDROXY-6,7,3'-TRIMETHOXYFLAVAN], the outcome (with Plasmodium falciparum [2]; in assay [3]) was inactive. For the same compound, the IC50 in the assay with NCI-H187 is 125 µM; in the assay on MCF7 (mcf7), “Not Active”; in the assay on KB it was 106 µM.

As for `COc1cc2c(cc1OC)O[C@H](c1ccc(O)c(O)c1)CC2` [(2S)-3',4'-DIHYDROXY-6,7-DIMETHOXYFLAVAN], the half-maximal inhibitory concentration (IC50) in the assay with Plasmodium falciparum [1] stood at 15.7 µM; with NCI-H187, 51.4 µM; in the assay on MCF7 (setting [4]) it was 75 µM; in the assay on KB, 43.1 µM. Also, in assay [3], the outcome was inactive.

In the case of `COc1cc(CCCc2cc(OC)c(O)c(OC)c2)ccc1O`, the IC50 with Plasmodium falciparum [1] was found to be 14.5 µM; in the assay with NCI-H187, 42.1 µM; with MCF7 (setting [4]), 72 µM; in the assay with KB it was 46 µM. In addition, the outcome in assay [3] was inactive.

On to `COc1cc(OC)c2c(c1)O[C@H](c1ccc(O)c(O)c1)CC2` [(2S)-3',4'-DIHYDROXY-5,7-DIMETHOXYFLAVAN], for which the IC50 stood at 9.66 µM in the assay with Plasmodium falciparum [1], 10.4 µM with NCI-H187, 49.1 µM in the assay with MCF7 (setting [4]) and 31.8 µM in the assay with KB. In addition, in assay [3], the result was inactive.

For `COc1ccc2c(c1)O[C@H](c1ccc(O)c(OC)c1)CC2` [(2S)-4'-HYDROXY-7,3'-DIMETHOXYFLAVAN], the result (in the assay on Plasmodium falciparum [2]; in assay [3]) was inactive. Also, the concentration for half-maximal inhibition (IC50) in the assay with NCI-H187 was determined as 60.2 µM; with MCF7 (setting [4]) it was 88.4 µM; with KB it was 97.9 µM.

In the case of `COc1cc(CCCc2c(OC)cc(O)cc2OC)ccc1O`, the result (in the assay on Plasmodium falciparum [2]; in assay [3]) was inactive. Also, the results for the 50% inhibitory concentration (IC50) with NCI-H187, in the assay on MCF7 (setting [4]) and with KB were 96 µM, 64.2 µM and 49.3 µM, respectively.

As to `COc1cccc2c1C(=O)c1c(O)c3c(c(O)c1C2=O)C[C@@](O)(C(=O)CO)C[C@@H]3O[C@H]1C[C@H](N)[C@H](O)[C@H](C)O1` [DOXORUBICIN], the half-maximal inhibitory concentration (IC50) is 0.12 µM in the assay with NCI-H187 and 0.38 µM in the assay on KB.
